Experimental data reported in ChEMBL document CHEMBL3272327, “Hypocholesterolemic activity of 1,3-bis(substituted phenoxy)-2-propanones” (J Med Chem, 1976).

Key:
Rattus norvegicus [1] = experiment: Hypocholesterolemic activity in Sprague-Dawley rat assessed as serum cholesterol level at 10 mg/kg/day, po administered via intubation measured on day 16 by Liebermann-Burchard reaction (reference value: 100%); type: functional
Rattus norvegicus [2] = experiment: Hypocholesterolemic activity in Sprague-Dawley rat assessed as serum cholesterol level at 10 mg/kg/day, po administered via intubation measured on day 4 by Liebermann-Burchard reaction (reference value: 100%); type: functional
Rattus norvegicus [3] = experiment: Hypocholesterolemic activity in Sprague-Dawley rat assessed as serum cholesterol level at 10 mg/kg/day, po administered via intubation measured on day 10 by Liebermann-Burchard reaction (reference value: 100%); type: functional
[4] = Toxicity in ip dosed CF1 mouse assessed as animal death; type: organism-based; conditions: in vivo
How it was run: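 Male CF1 mice given active propanones ip over 10 mg to 6 g/kg where solubility allowed; deaths recorded to estimate LD50.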

[5] = Solubility of the compound in 1% CMC; type: physicochemical
Rattus norvegicus [6] = experiment: Effect on kidney weight in rat at 10 mg/kg/day administered for 16 days measured 24 hrs after last drug dosage relative to total body weight (reference value: 0.96 +/- 0.08%); type: ADME, organism-based; conditions: in vivo
Rattus norvegicus [7] = experiment: Effect on vesicular gland weight in rat at 10 mg/kg/day administered for 16 days measured 24 hrs after last drug dosage relative to total body weight (reference value: 0.11 +/- 0.04%); type: ADME, organism-based; conditions: in vivo
Rattus norvegicus [8] = experiment: Uterotrophic activity in ovariectomized Sprague-Dawley rat assessed as uterine weight administered for 3 days (reference value: 100 +/- 27%); type: organism-based, Uterus; conditions: in vivo, 72 h
Rattus norvegicus [9] = experiment: Effect on epididymis and vas deferens weight in rat at 10 mg/kg/day administered for 16 days measured 24 hrs after last drug dosage relative to total body weight (reference value: 0.24 +/- 0.07%); type: ADME, organism-based; conditions: in vivo
Rattus norvegicus [10] = experiment: Effect on liver weight in rat at 10 mg/kg/day administered for 16 days measured 24 hrs after last drug dosage relative to total body weight (reference value: 4.54 +/- 0.29%); type: ADME, organism-based; conditions: in vivo
Rattus norvegicus [11] = experiment: Effect on testes weight in rat at 10 mg/kg/day administered for 16 days measured 24 hrs after last drug dosage relative to total body weight (reference value: 1.10 +/- 0.17%); type: ADME, organism-based, Testis; conditions: in vivo
Rattus norvegicus [12] = experiment: Effect on heart weight in rat at 10 mg/kg/day administered for 16 days measured 24 hrs after last drug dosage relative to total body weight (reference value: 0.43 +/- 0.10%); type: ADME, organism-based; conditions: in vivo
Rattus norvegicus [13] = experiment: Effect on RNA content in rat liver at 10 mg/kg/day administered for 16 days (reference value: 100 +/- 8%); type: ADME, organism-based; conditions: in vivo, 384 h
Rattus norvegicus [14] = experiment: Effect on lipid content in rat liver at 10 mg/kg/day administered for 16 days (reference value: 100 +/- 16%); type: ADME, organism-based; conditions: in vivo, 384 h
Rattus norvegicus [15] = experiment: Effect on protein content in rat liver at 10 mg/kg/day administered for 16 days (reference value: 100 +/- 6%); type: ADME, organism-based; conditions: in vivo, 384 h
Mus musculus [16] = experiment: Antifertility activity in CF1 mouse assessed as proportion of reabsorption litter at 50 mg/kg/day, ip (reference value: 100 +/- 25%); type: ADME, organism-based; design: route intraperitoneal; conditions: in vivo
Rattus norvegicus [17] = experiment: Effect on DNA content in rat liver at 10 mg/kg/day administered for 16 days (reference value: 100 +/- 25%); type: ADME, organism-based; conditions: in vivo, 384 h
Mus musculus [18] = experiment: Antifertility activity in CF1 mouse assessed as proportion of pregnant animals at 50 mg/kg/day, ip (reference value: 100%); type: ADME, organism-based; design: route intraperitoneal; conditions: in vivo
Rattus norvegicus [19] = experiment: Effect on glycogen content in rat liver at 10 mg/kg/day administered for 16 days (reference value: 100 +/- 24%); type: ADME, organism-based; conditions: in vivo, 384 h
Rattus norvegicus [20] = experiment: Hypocholesterolemic activity in rat assessed as serum triglyceride level at 10 mg/kg/day administered for 8 days (reference value: 100 +/- 15%); type: functional
How it was run: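 Male Sprague-Dawley rats dosed orally at 10 mg/kg/day in 1% CMC. Serum triglycerides were measured with a stat pack kit after 8 days of dosing. Expressed as percent of vehicle control, N = 8; Student's t test.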

Mus musculus [21] = experiment: Antifertility activity in CF1 mouse assessed as proportion of fetus per litter at 50 mg/kg/day, ip (reference value: 100 +/- 25%); type: ADME, organism-based; design: route intraperitoneal; conditions: in vivo
Mus musculus [22] = species: Mus musculus; experiment: Antifertility activity in CF1 mouse assessed as proportion of pregnant animals at 10 ug (reference value: 100%); type: ADME, organism-based; conditions: in vivo
Mus musculus [23] = species: Mus musculus; experiment: Antifertility activity in CF1 mouse assessed as proportion of fetus per litter at 10 ug (reference value: 100 +/- 25%); type: ADME, organism-based; conditions: in vivo
Mus musculus [24] = species: Mus musculus; experiment: Antifertility activity in CF1 mouse assessed as proportion of reabsorption litter at 10 ug (reference value: 100 +/- 25%); type: ADME, organism-based; conditions: in vivo

SMILES	Activity (Rattus norvegicus [1])	Activity (Rattus norvegicus [2])	Activity (Rattus norvegicus [3])	also measured
O=C(COc1ccccc1)COc1ccccc1	90%	104%	87%	
COc1ccccc1OCC(=O)COc1ccccc1OC	79%	102%	83%	
O=C(COc1ccc(I)cc1)COc1ccc(I)cc1	93%	100%	103%	
O=C(COCc1ccc(Cl)cc1)COCc1ccc(Cl)cc1	92%	106%	88%	
CC(=O)C(O)(Cc1ccccc1)Cc1ccccc1	84%	88%	77%	
Cc1ccc(OCC(=O)C(O)(Cc2ccccc2)Cc2ccccc2)cc1	70%	80%	72%	
Cc1ccc(CCC(=O)CCc2ccc(C)cc2)cc1	96%	91%	86%	
O=C(CS(=O)(=O)c1ccc(Cl)cc1)CS(=O)(=O)c1ccc(Cl)cc1	91%	82%	86%	
CCCCCCCCCCCCCCCCOCC(=O)COCCCCCCCCCCCCCCCC	91%	88%	89%	
CCC(=O)c1ccc(OCC(=O)CCl)cc1	90%	79%	89%	
Cc1cc(OCC(=O)COc2cc(C)c(Cl)c(C)c2)cc(C)c1Cl	61%	78%	70%	LD50 [4]: > 6000 mg/kg; solubility [5]: Insoluble; Activity (Rattus norvegicus [6]): 1.02%; Activity (Rattus norvegicus [7]): 0.1%; Activity (Rattus norvegicus [8]): 83%; Activity (Rattus norvegicus [9]): 0.27%; Activity (Rattus norvegicus [10]): 4.66%; Activity (Rattus norvegicus [11]): 0.91%
O=C(COc1ccc(F)cc1)COc1ccc(F)cc1	82%	88%	87%	
O=C(COc1ccc(Br)cc1)COc1ccc(Br)cc1	85%	74%	85%	
Cc1ccc(OCC(=O)COc2ccc(Cl)cc2)cc1	75%	108%	84%	
COc1ccc(OCC(=O)COc2ccc(Cl)cc2)cc1	84%	102%	88%	
Cc1cccc(OCC(=O)COc2cccc(C)c2)c1	97%	115%	119%	
CCc1ccc(OCC(=O)COc2ccc(CC)cc2)cc1	64%	70%	60%	LD50 [4]: > 3000 mg/kg; solubility [5]: Insoluble; Activity (Rattus norvegicus [6]): 0.87%; Activity (Rattus norvegicus [7]): 0.15%; Activity (Rattus norvegicus [8]): 62%; Activity (Rattus norvegicus [9]): 0.27%; Activity (Rattus norvegicus [10]): 4.28%; Activity (Rattus norvegicus [11]): 1.14%

SMILES	Activity (Rattus norvegicus [1])	Activity (Rattus norvegicus [2])	Activity (Rattus norvegicus [3])	also measured
COc1ccc(OCC(=O)COc2ccc(OC)cc2)cc1	60%	76%	51%	LD50 [4]: 6000 mg/kg; Activity (Rattus norvegicus [12]): 0.54%; Activity (Rattus norvegicus [6]): 1.04%; Activity (Rattus norvegicus [7]): 0.11%; Activity (Rattus norvegicus [8]): 70%; Activity (Rattus norvegicus [9]): 0.22%; Activity (Rattus norvegicus [10]): 4.73%; Activity (Rattus norvegicus [11]): 1.22%
CCOc1ccc(OCC(=O)COc2ccc(OCC)cc2)cc1	85%	77%	96%	
CCCc1ccc(OCC(=O)COc2ccc(CCC)cc2)cc1	78%	94%	88%	
CC(C)(C)c1ccc(OCC(=O)COc2ccc(C(C)(C)C)cc2)cc1	83%	87%	95%	
O=C(CSc1ccc(Cl)cc1)CSc1ccc(Cl)cc1	66%	70%	73%	LD50 [4]: > 3000 mg/kg; solubility [5]: Insoluble; Activity (Rattus norvegicus [6]): 0.94%; Activity (Rattus norvegicus [7]): 0.12%; Activity (Rattus norvegicus [8]): 86%; Activity (Rattus norvegicus [9]): 0.25%; Activity (Rattus norvegicus [10]): 4.53%; Activity (Rattus norvegicus [11]): 1.13%
Cc1cc(Cl)c(OCC(=O)COc2cc(C)c(C)cc2Cl)cc1C	58%	79%	65%	LD50 [4]: > 2000 mg/kg; solubility [5]: Insoluble; Activity (Rattus norvegicus [12]): 0.52%; Activity (Rattus norvegicus [6]): 1.06%; Activity (Rattus norvegicus [7]): 0.16%; Activity (Rattus norvegicus [8]): 56%; Activity (Rattus norvegicus [9]): 0.27%; Activity (Rattus norvegicus [10]): 4.8%; Activity (Rattus norvegicus [11]): 1.24%
O=C(CSc1ccccc1)CSc1ccccc1	79%	96%	101%	
O=C(COc1cc(Cl)c(Cl)cc1Cl)COc1cc(Cl)c(Cl)cc1Cl	97%	94%	82%	
O=C(COc1ccc(Cl)cc1)COc1ccc(Cl)cc1	62%	81%	64%	LD50 [4]: > 2000 mg/kg; Activity (Rattus norvegicus [13]): 99%; solubility [5]: Insoluble; Activity (Rattus norvegicus [14]): 101%; Activity (Rattus norvegicus [12]): 0.39%; Activity (Rattus norvegicus [6]): 0.86%; Activity (Rattus norvegicus [15]): 91%; Activity (Mus musculus [16]): 30%; Activity (Rattus norvegicus [7]): 0.14%; Activity (Rattus norvegicus [17]): 78%; Activity (Rattus norvegicus [8]): 48%; Activity (Mus musculus [18]): 100%; Activity (Rattus norvegicus [9]): 0.26%; Activity (Rattus norvegicus [19]): 105%; Activity (Rattus norvegicus [20]): 108%; Activity (Mus musculus [21]): 84%; Activity (Rattus norvegicus [10]): 4.51%; Activity (Rattus norvegicus [11]): 1.23%
O=C(COc1cccc(Cl)c1)COc1cccc(Cl)c1	84%	97%	91%	
O=C(COc1ccccc1Cl)COc1ccccc1Cl	70%	69%	69%	Activity (Rattus norvegicus [6]): 1.02%; Activity (Rattus norvegicus [7]): 0.23%; Activity (Rattus norvegicus [9]): 0.27%; Activity (Rattus norvegicus [10]): 4.66%; Activity (Rattus norvegicus [11]): 1.21%
Cc1ccccc1OCC(=O)COc1ccccc1C	90%	90%	92%	
CC(Cc1ccccc1)C(=O)C(C)Cc1ccccc1 (centres undefined)				Activity (Mus musculus [16]): 0%; Activity (Mus musculus [18]): 0%; Activity (Mus musculus [21]): 0%
Cc1ccc(/C=C/C(=O)/C=C/c2ccc(C)cc2)cc1	96%	94%	83%	
CCOC(=O)C(C)(C)Oc1ccc(Cl)cc1 [CLOFIBRATE]	106%	111%	98%	
CC/C(=C(/CC)c1ccc(O)cc1)c1ccc(O)cc1 [DIETHYLSTILBESTROL]				Activity (Mus musculus [22]): 0%; Activity (Mus musculus [23]): 0%; Activity (Mus musculus [24]): 0%
C#C[C@]1(O)CC[C@H]2[C@@H]3CCc4cc(O)ccc4[C@H]3CC[C@@]21C [ETHINYL ESTRADIOL]				Activity (Rattus norvegicus [8]): 231%
